Data: ChEMBL document CHEMBL3045248, “Stereoselective synthesis and antifungal activities of (E)-alpha-(methoxyimino)benzeneacetate derivatives containing 1,3,5-substituted pyrazole ring” (2006)

Legend:
Assay type in all cases: functional
[1] = tested on: Botryosphaeria berengeriana; test: Fungicidal activity against Botryosphaeria berengeriana assessed as inhibition of mycelial elongation at 50 ug/mL incubated for 48 hr
Outline: (§1)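 Poisoned-food plate assay on potato glucose agar: DMF stock of 500 mg/L mixed 1:9 into molten medium at 50 °C, poured and set, then seeded with a 4 mm mycelial disk. Plates inverted, incubated 28 °C for 48 h. Water as blank control. Colony radius (mm) measured, triplicate; inhibition I = [(C − T)/C] × 100% versus control radius. Field isolates from crops.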

Rhizoctonia solani = test: Fungicidal activity against Rhizoctonia solani assessed as inhibition of mycelial elongation at 50 ug/mL incubated for 48 hr; outline: as §1
Bipolaris maydis = test: Fungicidal activity against Cochliobolus heterostrophus assessed as inhibition of mycelial elongation at 50 ug/mL incubated for 48 hr; outline: as §1
Botrytis cinerea = test: Fungicidal activity against Botryotinia fuckeliana assessed as inhibition of mycelial elongation at 50 ug/mL incubated for 48 hr; outline: as §1
Fusarium graminearum = test: Fungicidal activity against Fusarium graminearum assessed as inhibition of mycelial elongation at 50 ug/mL incubated for 48 hr
Outline: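 Field isolate of G. zeae taken from crops. A 500 mg/L DMF stock (1 mL) was mixed with 9 mL molten potato glucose agar at 50 °C and poured into plates. A 4 mm mycelial disk was placed on each plate, which was inverted and kept at 28 °C for 48 h. Water served as the blank. Colony radius was measured in triplicate, and inhibition was calculated as (C−T)/C×100%.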

SMILES	inhibition at 50 µg/mL [1]	inhibition at 50 µg/mL (Rhizoctonia solani)	inhibition at 50 µg/mL (Bipolaris maydis)	inhibition at 50 µg/mL (Botrytis cinerea)	inhibition at 50 µg/mL (Fusarium graminearum)
CO/N=C(/C(=O)OC)c1ccccc1CO/N=C/c1c(C)nn(C)c1Oc1ccc(C)cc1	88.2%	90.2%	72.7%	80.8%	50%
CO/N=C(/C(=O)OC)c1ccccc1CO/N=C/c1c(C)nn(C)c1Oc1ccccc1C	76.5%	83.7%	72.7%	80.8%	53.1%
CO/N=C(/C(=O)OC)c1ccccc1CO/N=C/c1c(C)nn(C)c1Oc1cccc(C)c1	100%	88%	81.8%	80.8%	96.9%
CO/N=C(/C(=O)OC)c1ccccc1CO/N=C/c1c(C)nn(C)c1Oc1ccc(Cl)cc1	92.6%	100%	92.9%	100%	80%
CO/N=C(/C(=O)OC)c1ccccc1CO/N=C/c1c(C)nn(C)c1Oc1ccc(Cl)cc1Cl	96.3%	99%	92.9%	100%	88.6%
CO/N=C(/C(=O)OC)c1ccccc1CO/N=C/c1c(C)nn(C)c1Oc1cccc([N+](=O)[O-])c1	77.8%	91.6%	64.3%	98.8%	62.9%
CO/N=C(/C(=O)OC)c1ccccc1CO/N=C/c1c(C)nn(C)c1Oc1ccccc1F	88.2%	83.7%	68.2%	84.6%	50%
CO/N=C(/C(=O)OC)c1ccccc1CO/N=C/c1c(C)nn(C)c1Oc1ccc(F)cc1	100%	90.2%	86.4%	88.5%	59.4%
CO/N=C(/C(=O)OC)c1ccccc1CO/N=C/c1c(C)nn(C)c1Oc1cccc(C(F)(F)F)c1	88.2%	83.7%	68.2%	92.3%	68.8%
CO/N=C(/C(=O)OC)c1ccccc1CO/N=C/c1c(C)nn(C)c1OC	100%	82.7%	86.7%	85.4%	79.4%
CCOc1c(/C=N/OCc2ccccc2/C(=N\OC)C(=O)OC)c(C)nn1C	100%	92.5%	92.6%	96.8%	90.5%
CCCOc1c(/C=N/OCc2ccccc2/C(=N\OC)C(=O)OC)c(C)nn1C	93.8%	87.8%	85%	87.1%	78.4%
CO/N=C(/C(=O)OC)c1ccccc1CO/N=C/c1c(C)nn(C)c1OCC(F)(F)F	95.5%	91.8%	90.9%	100%	80%
CO/N=C(/C(=O)OC)c1ccccc1COc1ccccc1C [KRESOXIM-METHYL]	98.5%	66.1%	90.6%	97.2%	96.8%
